# Rows were chosen to be rich in hits. Some 4.6% of all compounds tested hit in one or more screens of this group.
# OX1R antag-1: antagonists of human orexin 1 receptor (OX1R) | Orexin/Hypocretin receptor type 1 (Homo sapiens), O43613 | OX1R-expressing cells, FRET antagonist read-out | inhibition, % at 6.6 µM | 330,000 tested, 1.8% active | AID 485270, 2010; in the data active means inhibition mostly above about 38%, no sharp cut-off; inactive means mostly below about 40%;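 further: 0% = agonist challenge alone and 100% = reference antagonist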
# TAAR1 antagonist: human TAAR1 antagonists, primary screen, Fluo-8 calcium fluorescence, CHO RD-HGA16 cells. 360,000 tested, 1.5% active. antagonist. inhibition, % at 3 µM. Trace amine-associated receptor 1 (Homo sapiens), Q96RJ0;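 active means inhibition above a per-plate cutoff, the mean inhibition of test compounds on that plate plus 3 SD, cut at about 49% in these data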;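 further: 0% = DMSO plus EC80 beta-PEA response and 100% = DMSO alone without agonist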
#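 Assay system: RD-HGA16 CHO cells with stable hTAAR1 and Gα16 / Reagent: EC80 β-phenethylamine stimulus / Doses: 3 µM, single point / Timing: dye loading 75 min at 37 °C, then 30 min room temperature / Measured by: Fluo-8 intracellular calcium dye fluorescence, real-time kinetic reads / Controls: vehicle wells and EC80 agonist wells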
# OX1R antag-2: OX1R (HCRTR1) antagonists, primary screen, fluorescence, CHO/OX1R cells, Fluo-8 calcium, orexin A | 330,000 tested, 0.43% active | inhibition, % at 5 µM | AID 434989, 2010 | Orexin/Hypocretin receptor type 1 (Homo sapiens), O43613 | Fluo-8 calcium fluorescence;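 active means inhibition above its plate's threshold, mean inhibition of all tested compounds on the plate plus 3 SD, cut at about 37% in these data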;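 further: 0% = orexin A challenge wells and 100% = SB-334867-A antagonist wells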
# CHO parental Ca: ATP-evoked calcium signal inhibitors, parental CHO, primary screen, counter-screen for OX1R antagonist project, cell-based, fluorescence, Fluo-8 calcium dye; parental CHO-K1, ATP-induced calcium, Fluo-8 fluorescence; inhibition, % at 5.6 µM; 330,000 tested, 0.63% active; AID 463079, 2010;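 active means inhibition above that plate's mean sample inhibition plus 3 SD, cut at about 26% in these data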;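 further: 0% = ATP-challenged DMSO wells and 100% = DMSO wells without ATP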
#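 Material: parental CHO cells / Compound: single nominal dose of 5.6 µM per compound / Signal: Fluo-8 fluorescence / Replicates: singlicate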
# TAAR1 ag: human TAAR1 agonists, primary screen, Fluo-8 calcium fluorescence, CHO RD-HGA16 cells | Trace amine-associated receptor 1 (Homo sapiens), Q96RJ0 | vehicle wells 0%, saturating PEA agonist 100% | activation, % at 3 µM | 360,000 tested, 0.99% active;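 active means activation above the mean activation of all test compounds in the run plus 3 SD, cut at about 38% in these data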
#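 Benchmarks: low control DMSO, high control PEA (EC100); System: CHO RD-HGA16 cells carrying human TAAR1 plus Gα16; Detection: Fluo-8 fluorescence, 5 s baseline then 140 s kinetic read; Schedule: 17-24 h plating, Fluo-8 75 min 37 °C, 30 min RT; Read-out basis: % activation from peak over basal fluorescence ratio, DMSO-to-PEA scaled.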
# GPR7 antagonist: GPR7 receptor antagonists, primary screen, cell-based, fluorescence, single concentration; GPR7-expressing cells, fluorescence antagonist assay; inhibition, % at 4.4 µM; 290,000 tested, 1.1% active; AID 1861, 2009; in the data active means inhibition above about 16%, passing the limit was not always enough;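 further: cells stimulated with the agonist NPW; 0% = agonist with vehicle and 100% = vehicle without agonist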
# Target sequence (P48145 whole entry, looked up): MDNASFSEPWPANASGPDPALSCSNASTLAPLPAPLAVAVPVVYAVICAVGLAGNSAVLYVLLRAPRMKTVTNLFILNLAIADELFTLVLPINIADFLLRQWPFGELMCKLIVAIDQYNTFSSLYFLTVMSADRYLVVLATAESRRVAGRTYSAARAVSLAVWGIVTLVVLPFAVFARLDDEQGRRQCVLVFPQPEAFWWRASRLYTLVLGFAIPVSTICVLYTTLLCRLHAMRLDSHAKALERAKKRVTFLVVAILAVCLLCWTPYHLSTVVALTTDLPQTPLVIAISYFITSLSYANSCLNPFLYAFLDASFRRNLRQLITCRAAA
# * hit, by the source's call; . = no result given.
SMILES,OX1R antag-1,TAAR1 antagonist,OX1R antag-2,CHO parental Ca,TAAR1 ag,GPR7 antagonist
Cc1ccc(Nc2ncc3c(n2)CC(C)CC3=O)c(C)c1 (centres undefined),16,-10,-34,-39,3,-1
O=C(Nc1cccnc1)C1CCCN1S(=O)(=O)c1ccc(Cl)c(Cl)c1 (centres undefined),63*,-18,1,-15,11,-3
Cc1ccc(S(=O)(=O)NNC(=S)NC(=O)c2ccc([N+](=O)[O-])cc2)cc1,70*,-24,-19,-6,2,-1
COCCn1nnnc1C(c1cc2cc(OC)ccc2[nH]c1=O)N1CCC(Cc2ccccc2)CC1 (centres undefined),6,8,-11,-7,7,-11
COc1ccc(/C=C/C(=O)Oc2cccc(/C=N/NC(=O)c3cccc(F)c3)c2)cc1,12,35,5,-3,7,18*
COc1ccc(NC(=O)CN(C)C(=O)c2ccc3c(c2)CC(c2ccccc2)OC3=O)cc1 (centres undefined),.,-5,.,.,5,.
COc1ccc(-n2nc3c(c2NC(=O)c2ccccc2S(=O)(=O)C(F)F)CS(=O)(=O)C3)cc1,9,13,-4,-9,0,-5
CCn1nnc(NC(=O)c2ccc([N+](=O)[O-])o2)n1,69*,-23,-3,-4,4,-9
Cc1nc2ccccc2c(=O)n1/N=C/C=C/c1ccccc1,5,11,-34,-31,3,-11
COc1ccccc1NC(=O)N1CCc2[nH]c3ccc(F)cc3c2C1,35,-10,-23,-8,43*,0
Oc1ccc2ccccc2c1-c1sc(Nc2ccccc2)n[n+]1-c1ccc(F)cc1,5,6,-21,-17,14,-10
COc1ccc(CNC(=O)N2CCc3ccccc3C2)cc1Cl,12,-2,-28,-28,3,15
CCOc1ccc(NC(=O)CN(C)C(=O)c2cc(-c3ccco3)nc3ccccc23)cc1OCC,.,52*,.,.,10,.
N#Cc1nc(Cc2ccccc2)oc1NCc1ccccc1Cl,32,34,22,36*,0,10
c1ccc(Oc2ccc(-c3ccnc4nc(N5CCN(c6ccccc6)CC5)nn34)cc2)cc1,7,2,-21,-14,5,-4
CC(C)n1ncc2c(C(=O)Nc3ccccc3SCC(N)=O)cc(C3CC3)nc21,.,49*,.,.,13,.
Cc1ccc2nc3c(cc(C(=O)NC4CCCCC4)c(=N)n3C3CCCCC3)c(=O)n2c1,17,-16,-12,-15,0,-18
Cc1cccc2sc(N(CCN(C)C)C(=O)C3CCN(S(=O)(=O)c4cccs4)CC3)nc12,0,41,-15,-10,39*,.
Cc1ccc(S(=O)(=O)N(C)C)cc1NC(=O)COC(=O)Cc1cccs1,19,-23,-10,-11,4,.
CCOC(=O)c1cc2c(=O)n3cccc(C)c3nc2n(CC(C)C)c1=NC(=O)c1ccco1,54*,-37,-21,-15,5,-6
Cc1ccc(Nc2c(-c3ccccn3)nc3ccc(C)cn23)cc1,27,4,-26,36*,2,1
O=C(COC(=O)c1ccc[n+]([O-])c1)Nc1ccc([N+](=O)[O-])cc1C(F)(F)F,33*,13,-12,-4,8,.
CCCC(=O)N1CCC1(C)C(=O)NS(=O)(=O)c1cccs1 (centres undefined),.,-10,.,.,3,.
CN(Cc1ccccc1)c1cc(Cl)nc(N)n1,-5,15,-10,-11,1,-12
Cc1ccccc1C(=O)N1CCN(c2ccc(NC(=O)c3cccc(OC(C)C)c3)cc2)CC1,24,-22,-18,-11,3,-16
SMILES,OX1R antag-1,TAAR1 antagonist,OX1R antag-2,CHO parental Ca,TAAR1 ag,GPR7 antagonist
O=c1c2ccccc2sn1-c1nccs1,.,35,.,.,47*,-3
CCOc1cccc(NC(=O)/C(C#N)=C\c2cn(CC(=O)O)c3ccccc23)c1,55*,-5,0,-9,-1,0
Cc1ccc(C(C)(C)C)cc1S(=O)(=O)Nc1cccc(C(=O)N2CCN(c3ccccn3)CC2)c1,.,61*,.,.,15,.
COc1cc(NC(=S)NC2CC2)c(OC)cc1Cl,8,4,-12,-4,4,-7
CCOC(=O)c1c(C)n(C)c2ccc(OC(=O)c3ccoc3)cc12,1,-26,-12,-7,1,16*
CCn1c(/C=C/c2ccccc2[N+](=O)[O-])nc2ccccc2c1=O,53*,-3,-8,-14,5,-19
O=[N+]([O-])c1ccc(N2CCCC2)nc1,42*,-18,-5,-15,1,-2
O=C(COc1cccc(NC(=O)c2cccc([N+](=O)[O-])c2)c1)c1ccc(Br)cc1,54,83*,21,9,19,-2
O=c1c2cc3c(cc2[nH]c(=S)n1Cc1ccco1)OCO3,5,-4,-4,-7,7,-10
O=C(CCN1C(=O)c2ccc([N+](=O)[O-])cc2C1=O)Nc1nccs1,72*,2,-14,3,2,-10
Cc1ccc(S(=O)(=O)/N=C2/C=C(Sc3ncn[nH]3)C(=O)c3ccccc32)cc1,59*,.,-5,-12,.,-17
CN(C(=O)COC(=O)c1cc([N+](=O)[O-])ccc1Cl)c1ccccc1,66*,-18,-12,-20,5,-9
O=C(Nc1cc(Cl)ccc1-n1cncn1)c1ccc([N+](=O)[O-])o1,48*,-20,-24,-9,3,.
Cc1cccc(NC(=O)CC2c3ccccc3Oc3ccccc32)c1,51*,-14,-11,-12,0,3
O=C(NCC1CC1)c1cc([N+](=O)[O-])cc([N+](=O)[O-])c1,54*,-3,-5,-8,11,-8
Cc1ccc(S(=O)(=O)Cc2ccc(C(=O)N3CCN(Cc4ccccc4)CC3)o2)cc1,13,-7,-25,-13,1,0
O=C(O)c1ccc(C(=O)c2ccc3c(c2)C(=O)N(CCO)C3=O)cc1,74*,-3,-4,9,2,-13
O=C(CN1C(=O)NC2(CCCCCCC2)C1=O)Nc1c(Cl)cccc1Cl,3,8,-21,-8,4,.
O=C(Nc1nc(-c2cccs2)cs1)c1ccco1,10,-9,-26,-26,-1,-12
COc1ccc(CCNC(=O)C(=O)NCC2CCCN2S(=O)(=O)c2cccs2)cc1 (centres undefined),9,46,-27,-18,18,.
Cc1n[nH]c(=O)n1-c1ccc(OC(F)(F)F)cc1,13,4,-4,-10,4,-2
